Results gathered from unrelated publications.
Lines come from different studies, so protocols differ.
Fibroblast growth factor 14: Fibroblast growth factor 14 (Homo sapiens, UniProt Q92915)
HTR1A: 5-hydroxytryptamine receptor 1A (HTR1A, Homo sapiens, UniProt P08908)

| Structure (SMILES) | target | assay | conditions | measurement | value |
| --- | --- | --- | --- | --- | --- |
| CC(=O)Nc1ccc(Oc2ccc3c(c2)C(=O)N(c2cc(C)ccc2C)C3=O)cc1 | Fibroblast growth factor 14 | binding, SPR | – | kon | 69300 M⁻¹ s⁻¹ |
| NC/C(=C\F)COc1cccc(Cn2c(=S)[nH]c(=O)c3[nH]cnc32)c1 | HTR1A | ligand displacement, radioligand | 10 µM | inhibition | < 50% |
| C#Cc1cnc(Nc2ccnc(CO)c2)nc1Nc1ccccc1S(C)(=O)=NC#N (stereo not shown) | Serine/threonine-protein kinase RIO2 (RIOK2, Homo sapiens, UniProt Q9BVS4) | cell-free assay | 1 µM | remaining signal | 100% |
| COc1ccc2oc(-c3ccc4nc(N)oc4c3)c/c(=N\c3ccccc3NC(=O)CCN)c2c1 | Serine/threonine-protein kinase BRSK2 (BRSK2, Homo sapiens, UniProt Q8IWQ3) | binding | 1 µM | remaining binding | 85% |
| CN(C)CCOC(=O)COc1ccc(Cl)cc1 | HTR1A | ligand displacement, radioligand | 1 µM, cell membranes | inhibition | -5.33% |
| CCN1/C(=C/C(C)=O)Sc2ccc(F)cc21 | Nociceptin receptor (OPRL1, Homo sapiens, UniProt P41146) | ligand displacement, radioligand | 10 µM | inhibition | 0.04% |
| Cc1cccc(NC(=O)Cn2cc(CO)c3ccccc32)c1 | Fibroblast growth factor 14 | binding, SPR | – | koff | 0.013 s⁻¹ |
| CCCCC(=O)Nc1ccc(-c2ccc3ncn(CCC)c(=O)c3c2)cn1 | cAMP-dependent protein kinase catalytic subunit beta (PRKACB, Homo sapiens, UniProt P22694) | binding, competition with immobilised ligand | 0.5 µM | remaining binding | 87% |
| CC(=O)ON=C1C=CC(=C(C#N)c2ccccc2)C=C1 | Casein kinase I isoform epsilon (CSNK1E, Homo sapiens, UniProt P49674) | enzyme activity, inhibitor, ADP detection | 2 µM | activity vs control | 77% |
| O=C(CN(Cc1ccccc1)S(=O)(=O)c1ccc(F)cc1)Nc1cccc(Cl)c1Cl | Fibroblast growth factor 14 | thermal stability | 25 µM | ΔTm | 1 °C |
| C1=C/COCc2cc(ccc2OCCN2CCCC2)Nc2nccc(n2)-c2cccc(c2)COC/1 | Eukaryotic translation initiation factor 2-alpha kinase 1 (EIF2AK1, Homo sapiens, UniProt Q9BQI3) | binding | 0.1 µM | remaining binding | 87% |
| CC(=O)Nc1ccc(S(=O)(=O)N2CCN(CC(O)COc3ccc4ccccc4c3)CC2)cc1 (stereo not shown) | Fibroblast growth factor 14 | binding, SPR | – | kon | 4290 M⁻¹ s⁻¹ |
| Cc1cc(O)c(-c2ccc([C@@H](C)CN(C)C)cc2)c2c1[nH]c(=O)c1sccc12 | Serine/threonine-protein kinase TAO2 (TAOK2, Homo sapiens, UniProt Q9UL54) | enzyme activity, inhibitor | 0.1 µM | inhibition | -4.37% |
